Assay results from ChEMBL document CHEMBL2434891, “Design, synthesis, and in vitro cancer cell growth inhibition evaluation and antimalarial testing of trioxanes installed in cyclic 2-enoate substructures” (Eur J Med Chem, 2013).

Key:
MKN-74 = assay: Cytotoxicity against human MKN74 cells after 72 hrs by SRB assay; type: functional; settings: MKN-74, 72 h
DU-145 = assay: Cytotoxicity against human DU145 cells after 72 hrs by SRB assay; type: functional; settings: DU-145, 72 h
MKN-28 = assay: Cytotoxicity against human MKN28 cells after 72 hrs by SRB assay; type: functional; settings: MKN-28, 72 h
MKN-45 = assay: Cytotoxicity against human MKN45 cells after 72 hrs by SRB assay; type: functional; settings: MKN-45, 72 h
MKN-7 = assay: Cytotoxicity against human MKN7 cells after 72 hrs by SRB assay; type: functional; settings: MKN-7, 72 h
[1] = Cytotoxicity against human RXF631L cells after 72 hrs by SRB assay; type: functional; settings: RXF 631, 72 h
ACHN = assay: Cytotoxicity against human ACHN cells after 72 hrs by SRB assay; type: functional
SK-OV-3 = assay: Cytotoxicity against human SKOV3 cells after 72 hrs by SRB assay; type: functional; settings: SK-OV-3, 72 h
OVCAR-5 = assay: Cytotoxicity against human OVCAR5 cells after 72 hrs by SRB assay; type: functional; settings: OVCAR-5, 72 h
LOX IMVI = assay: Cytotoxicity against human LOXIMVI cells after 72 hrs by SRB assay; type: functional
OVCAR-3 = assay: Cytotoxicity against human OVCAR3 cells after 72 hrs by SRB assay; type: functional; settings: OVCAR-3, 72 h
A549 = assay: Cytotoxicity against human A549 cells after 72 hrs by SRB assay; type: functional, cell-based; settings: A549, 72 h
How it was run: (§1)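 Adherent cells grown at 37 °C and 5% CO2. Seeded at 1×10^4/well 24 h before dosing, then 72 h at 10–0.01 µg/mL final. Fixed with cold 50% TCA, stained with 0.4% SRB, dye extracted in 10 mM Tris, read at 540 nm.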

DMS-273 = assay: Cytotoxicity against human DMS273 cells after 72 hrs by SRB assay; type: functional; settings: DMS-273, 72 h
NCI-H460 = assay: Cytotoxicity against human NCI-H460 cells after 72 hrs by SRB assay; type: functional; settings: NCI-H460, 72 h
NCI-H522 = assay: Cytotoxicity against human NCI-H522 cells after 72 hrs by SRB assay; type: functional; settings: NCI-H522, 72 h
NCI-H226 = assay: Cytotoxicity against human NCI-H226 cells after 72 hrs by SRB assay; type: functional; settings: NCI-H226, 72 h
NCI-H23 = assay: Cytotoxicity against human NCI-H23 cells after 72 hrs by SRB assay; type: functional; settings: NCI-H23, 72 h
HCT-116 = assay: Cytotoxicity against human HCT116 cells after 72 hrs by SRB assay; type: functional, cell-based; settings: HCT-116, 72 h; how it was run: as §1
HCT-15 = assay: Cytotoxicity against human HCT15 cells after 72 hrs by SRB assay; type: functional; settings: HCT-15, 72 h
HT-29 = assay: Cytotoxicity against human HT-29 cells after 72 hrs by SRB assay; type: functional; settings: HT-29, 72 h
KM12 = assay: Cytotoxicity against human KM12 cells after 72 hrs by SRB assay; type: functional; settings: KM12, 72 h
SNB-78 = assay: Cytotoxicity against human SNB78 cells after 72 hrs by SRB assay; type: functional; settings: SNB-78, 72 h
SNB-75 = assay: Cytotoxicity against human SNB75 cells after 72 hrs by SRB assay; type: functional; settings: SNB-75, 72 h
SF-295 = assay: Cytotoxicity against human SF295 cells after 72 hrs by SRB assay; type: functional; settings: SF-295, 72 h
SF-539 = assay: Cytotoxicity against human SF539 cells after 72 hrs by SRB assay; type: functional; settings: SF-539, 72 h
SF-268 = assay: Cytotoxicity against human SF268 cells after 72 hrs by SRB assay; type: functional; settings: SF-268, 72 h
U-251 = assay: Cytotoxicity against human U251 cells after 72 hrs by SRB assay; type: functional; settings: U-251, 72 h
MV4-11 = assay: Antiproliferative activity against human MV4-11 cells after 72 hrs by MTT assay; type: functional, cell-based; settings: MV4-11, 72 h
[2] = read-out: LC50 (the source's name)

COc1ccc(C2O[C@]34CC(c5cccc(OC)c5)OC(=O)C3=C[C@@]2(C)OO4)cc1 (some centres not stated)
TGI (MKN-74): 37 µM | GI50 (MKN-74; read-out: GI50): 14 µM | CC50 (MKN-74; [2]): 96 µM | TGI (DU-145): 31 µM | GI50 (DU-145; read-out: GI50): 16 µM | CC50 (DU-145; [2]): 57 µM | TGI (MKN-28): 36 µM | GI50 (MKN-28; read-out: GI50): 11 µM | CC50 (MKN-28; [2]): 100 µM | TGI (MKN-45): 30 µM | GI50 (MKN-45; read-out: GI50): 16 µM | CC50 (MKN-45; [2]): 57 µM | TGI (MKN-7): 14 µM | GI50 (MKN-7; read-out: GI50): 3.4 µM | CC50 (MKN-7; [2]): 90 µM | TGI [1]: 31 µM | GI50 ([1]; read-out: GI50): 17 µM | CC50 [1, 2]: 59 µM | TGI (ACHN): 29 µM | GI50 (ACHN; read-out: GI50): 15 µM | CC50 (ACHN; [2]): 56 µM | TGI (SK-OV-3): 33 µM | GI50 (SK-OV-3; read-out: GI50): 1.9 µM | CC50 (SK-OV-3; [2]): 58 µM | TGI (OVCAR-5): 7.4 µM | GI50 (OVCAR-5; read-out: GI50): 2.8 µM | CC50 (OVCAR-5; [2]): 27 µM | TGI (LOX IMVI): 9 µM | GI50 (LOX IMVI; read-out: GI50): 1 µM | CC50 (LOX IMVI; [2]): 7.5 µM | TGI (OVCAR-3): 5.1 µM | GI50 (OVCAR-3; read-out: GI50): 2.4 µM | CC50 (OVCAR-3; [2]): 13 µM | TGI (A549): 37 µM | GI50 (A549; read-out: GI50): 18 µM | CC50 (A549; [2]): 72 µM | TGI (DMS-273): 27 µM | GI50 (DMS-273; read-out: GI50): 10 µM | CC50 (DMS-273; [2]): 74 µM | TGI (NCI-H460): 41 µM | GI50 (NCI-H460; read-out: GI50): 20 µM | CC50 (NCI-H460; [2]): 82 µM | TGI (NCI-H522): 5 µM | GI50 (NCI-H522; read-out: GI50): 2 µM | CC50 (NCI-H522; [2]): 22 µM | TGI (NCI-H226): 40 µM | GI50 (NCI-H226; read-out: GI50): 18 µM | CC50 (NCI-H226; [2]): 92 µM | TGI (NCI-H23): 36 µM | GI50 (NCI-H23; read-out: GI50): 17 µM | CC50 (NCI-H23; [2]): 79 µM | TGI (HCT-116): 13 µM | GI50 (HCT-116; read-out: GI50): 3.4 µM | CC50 (HCT-116; [2]): 70 µM | TGI (HCT-15): 17 µM | GI50 (HCT-15; read-out: GI50): 3.7 µM | CC50 (HCT-15; [2]): 100 µM | TGI (HT-29): 27 µM | GI50 (HT-29; read-out: GI50): 5.2 µM | CC50 (HT-29; [2]): 100 µM | TGI (KM12): 39 µM | GI50 (KM12; read-out: GI50): 18 µM | CC50 (KM12; [2]): 85 µM | TGI (SNB-78): 34 µM | GI50 (SNB-78; read-out: GI50): 13 µM | CC50 (SNB-78; [2]): 90 µM | TGI (SNB-75): 28 µM | GI50 (SNB-75; read-out: GI50): 12 µM | CC50 (SNB-75; [2]): 64 µM | TGI (SF-295): 33 µM | GI50 (SF-295; read-out: GI50): 18 µM | CC50 (SF-295; [2]): 60 µM | TGI (SF-539): 5.4 µM | GI50 (SF-539; read-out: GI50): 2.8 µM | CC50 (SF-539; [2]): 14 µM | TGI (SF-268): 36 µM | GI50 (SF-268; read-out: GI50): 14 µM | CC50 (SF-268; [2]): 92 µM | TGI (U-251): 33 µM | GI50 (U-251; read-out: GI50): 16 µM | CC50 (U-251; [2]): 68 µM | IC50 (MV4-11): 4.68 µM
